How the values were obtained:
[1] = test system: Raji; experiment: Inhibition of 12-O-tetradecanoylphorbol-13-acetate induced EBV-early antigen activation in human Raji cells assessed as EA activation at 10 molar ratio after 48 hrs by indirect immunofluorescence method relative to TPA; assay type: cell-based; conditions: human gammaherpesvirus 4
Method in brief: (§1)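 Raji cells (EBV genome-carrying, nonproducer) at 1 × 10^6/mL in 10% FBS RPMI 1640, incubated 37 °C for 48 h with n-butyric acid (4 mM) plus 32 pmol TPA (20 ng/mL), compound added in DMSO. EA-positive cells detected by indirect immunofluorescence using NPC patient sera; at least 500 cells counted, run twice, expressed relative to butyric acid + TPA control.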

[2] = Cytotoxicity against human Raji cells assessed as cell viability at 1000 molar ratio; assay type: cell-based; conditions: read-out: Activity
[3] = test system: Raji; experiment: Inhibition of 12-O-tetradecanoylphorbol-13-acetate induced EBV-early antigen activation in human Raji cells assessed as EA activation at 500 molar ratio after 48 hrs by indirect immunofluorescence method relative to TPA; assay type: cell-based; set-up: scale not given: the % may be the effect or the level left; conditions: human gammaherpesvirus 4; method in brief: as §1
[4] = test system: Raji; experiment: Inhibition of 12-O-tetradecanoylphorbol-13-acetate induced EBV-early antigen activation in human Raji cells assessed as EA activation at 100 molar ratio after 48 hrs by indirect immunofluorescence method relative to TPA; assay type: cell-based; conditions: human gammaherpesvirus 4; method in brief: as §1
[5] = test system: Raji; experiment: Inhibition of 12-O-tetradecanoylphorbol-13-acetate induced EBV-early antigen activation in human Raji cells assessed as EA activation at 1000 molar ratio after 48 hrs by indirect immunofluorescence method relative to TPA; assay type: cell-based; set-up: scale not given: the % may be the effect or the level left; conditions: human gammaherpesvirus 4; method in brief: as §1
[6] = Growth inhibition of human NCI60 cells after 48 hrs by sulforhodamine B assay; assay type: functional; conditions: NCI60, 48 h
Method in brief: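 NCI 60-cell panel (lung, colon, melanoma, renal, ovarian, brain, leukemia), continuous 48 h exposure, at least five 10-fold dilutions from a top concentration of 10^-4 M; cell growth estimated by sulforhodamine B protein staining.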

`C=C(CC[C@@H](C(=O)O)[C@H]1[C@H](O)C[C@@]2(C)C3=C(CC[C@]12C)[C@@]1(C)CC[C@H](O)C(C)(C)[C@@H]1CC3)C(C)C` [TUMULOSIC ACID] gave an EA activation relative to TPA control [1] of 90.5%, a viability at 1000 molar ratio [2] of 70% and an Activity [3] of 22.7%. The Remaining EA activation relative to TPA control [4] was 64.9% and the Activity [5] was 0%.

In the case of `C=C(CC[C@@H](C(=O)O)[C@H]1[C@H](O)C[C@@]2(C)C3=C(CC[C@]12C)[C@@](C)(CCC(=O)O)[C@H](C(=C)C)CC3)C(C)C` [PORICOIC ACID H], the EA activation relative to TPA control [1] is reported as 80.8%, the viability at 1000 molar ratio [2] is reported as 70% and the Activity [3] is reported as 15.7%. It also gave a Remaining EA activation relative to TPA control [4] of 53.8% and an Activity [5] of 0%.

In the case of `C=C(CC[C@@H](C(=O)O)[C@H]1[C@H](O)C[C@@]2(C)C3=CC[C@H]4C(C)(C)[C@H](O)CC[C@]4(C)C3=CC[C@]12C)C(C)C`, the EA activation relative to TPA control [1] is reported as 93.8%, the viability at 1000 molar ratio [2] is reported as 70% and the Activity [3] is reported as 25.5%. The Remaining EA activation relative to TPA control [4] was 67% and the Activity [5] was 0%.

For `C=C(CC[C@@H](C(=O)O)[C@H]1[C@H](O)C[C@@]2(C)C3=CC[C@@H](C(=C)C)[C@](C)(CCC(=O)O)C3=CC[C@]12C)C(C)C` [PORICOIC ACID A], the GI50 [6] was 15 µM, the EA activation relative to TPA control [1] was 83.8% and the viability at 1000 molar ratio [2] was 70%. It also gave an Activity [3] of 18.5%, a Remaining EA activation relative to TPA control [4] of 58.9% and an Activity [5] of 0%.

Work on `C=C(CC[C@@H](C(=O)O)[C@H]1[C@H](O)C[C@@]2(C)C3=CC[C@H]4C(C)(C)C(=O)CC[C@]4(C)C3=CC[C@]12C)C(C)C` [POLYPORENIC ACID B] yielded an EA activation relative to TPA control [1] of 92.6%, a viability at 1000 molar ratio [2] of 70% and an Activity [3] of 26.3%. The Remaining EA activation relative to TPA control [4] was 68.7% and the Activity [5] was 0%.

In the case of `C=C(CC[C@@H](C(=O)O)[C@H]1[C@H](O)C[C@@]2(C)C3=CC[C@H]4C(C)(C)[C@H](O)CC[C@]4(C)C3=CC[C@]12C)C(C)(C)O`, the EA activation relative to TPA control [1] is reported as 79.4%, the viability at 1000 molar ratio [2] is reported as 70% and the Activity [3] is reported as 13.2%. For the same compound, the Remaining EA activation relative to TPA control [4] was 51.6% and the Activity [5] was 0%.

In the case of `C=C(CC[C@@H](C(=O)O)[C@H]1[C@H](O)C[C@@]2(C)C3=CC[C@H]4C(C)(C)[C@@H](O)CC[C@]4(C)C3=CC[C@]12C)C(C)C` [DEHYDROTUMULOSIC ACID], the EA activation relative to TPA control [1] is reported as 90.5%, the viability at 1000 molar ratio [2] is reported as 70% and the Activity [3] is reported as 22.7%. It also gave a Remaining EA activation relative to TPA control [4] of 64.9% and an Activity [5] of 0%.

Work on `CC1=C(/C=C/C(C)=C/C=C/C(C)=C/C=C/C=C(C)/C=C/C=C(C)/C=C/C2=C(C)CCCC2(C)C)C(C)(C)CCC1` yielded an EA activation relative to TPA control [1] of 100% and an Activity [5] of 8.6%.

`C=C(C)[C@@H]1CC=C2C(=CC[C@]3(C)[C@@H]([C@@H](CCC=C(C)C)C(=O)O)[C@H](O)C[C@@]23C)[C@@]1(C)CCC(=O)O` [PORICOIC ACID B] gave an EA activation relative to TPA control [1] of 80.7%, a viability at 1000 molar ratio [2] of 70% and an Activity [3] of 14.3%. For the same compound, the Remaining EA activation relative to TPA control [4] was 54% and the Activity [5] was 0%.

With `COC(=O)[C@]1(C)CCC[C@]2(C)c3ccc(C(C)C)cc3CC[C@@H]12` [METHYL DEHYDROABIETATE] the EA activation relative to TPA control [1] was 91.6%, the viability at 1000 molar ratio [2] was 60% and the Activity [3] was 23.2%. It also gave a Remaining EA activation relative to TPA control [4] of 68.3% and an Activity [5] of 0%.

Work on `C=C(C)[C@@H]1CCC2=C(CC[C@]3(C)[C@@H]([C@@H](CCC=C(C)C)C(=O)O)[C@H](O)C[C@@]23C)[C@@]1(C)CCC(=O)O` [PORICOIC ACID G] yielded an EA activation relative to TPA control [1] of 82.8%, a viability at 1000 molar ratio [2] of 70% and an Activity [3] of 16%. The Remaining EA activation relative to TPA control [4] was 55.9% and the Activity [5] was 0%.
